Assay outcomes as filed in PubChem BioAssay.
OX1R antag-1: antagonists of human orexin 1 receptor. CHO/OX1R cells, Fluo-8 calcium fluorescence, orexin A. inhibition, % at 5 µM. 330,000 tested, 0.43% active;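 active means inhibition above its plate's threshold, mean inhibition of all tested compounds on the plate plus 3 SD, cut at about 37% in these data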;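 further: 0% = orexin A challenge wells and 100% = SB-334867-A antagonist wells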
Target sequence (O43613 whole entry, looked up): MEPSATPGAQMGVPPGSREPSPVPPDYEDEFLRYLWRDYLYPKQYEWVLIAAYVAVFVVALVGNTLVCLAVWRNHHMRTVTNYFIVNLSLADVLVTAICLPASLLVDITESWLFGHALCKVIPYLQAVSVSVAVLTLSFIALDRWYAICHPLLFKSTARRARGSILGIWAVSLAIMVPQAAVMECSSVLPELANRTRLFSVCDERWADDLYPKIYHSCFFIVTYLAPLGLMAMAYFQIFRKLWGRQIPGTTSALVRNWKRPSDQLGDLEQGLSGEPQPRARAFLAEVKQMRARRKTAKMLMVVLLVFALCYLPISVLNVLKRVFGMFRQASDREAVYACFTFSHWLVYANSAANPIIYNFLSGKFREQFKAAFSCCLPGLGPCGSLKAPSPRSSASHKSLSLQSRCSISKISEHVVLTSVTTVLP
OXTR potentiate: human OXTR potentiation | P30559 | CHO-OTR cells, Fluo-8 calcium fluorescence, potentiator mode; 0% = oxytocin EC15, 100% = EC100 | activation, % at 3 µM | 320,000 tested, 0.061% active;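 active means activation above that plate's cutoff, the mean activation of tested compounds plus 3 SD, cut at about 6.6% in these data, passing the limit was not always enough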;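 further: 100% uses oxytocin at 75 nM as the full agonist control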
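Assay system: CHO cell line stably expressing human OTR | Also added: Oxytocin at about EC15, sub-maximal agonist stimulus | Times: Compound 6 min at room temperature before oxytocin, 100 s read | Measured by: Fluo-8 intracellular calcium fluorescence, ex 470-495, em 515-575 nm | Controls: EC15 oxytocin alone as 0%, 75 nM oxytocin as 100%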
CHO parental Ca: counter-screen for OX1R antagonists: effect in parental CHO cells. inhibition, % at 5.6 µM. parental CHO-K1, ATP-induced calcium, Fluo-8 fluorescence. 330,000 tested, 0.63% active;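 active means inhibition above that plate's mean sample inhibition plus 3 SD, cut at about 26% in these data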;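 further: 0% = ATP-challenged DMSO wells and 100% = DMSO wells without ATP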
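Measured by: calcium-sensitive Fluo-8 fluorescence / Test system: CHO parental line / Controls: ATP-challenged DMSO wells low, unchallenged DMSO wells high / Measure: % inhibition / Compound: single nominal dose of 5.6 µM per compound / Replicates: single well per compound, no replicates / Reagent: ATP as calcium-mobilizing challenge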
V1aR counter: activates human V1a receptor in oxytocin agonist counter-screen; 320,000 tested, 0.25% active; CHO-V1R cells, Fluo-8 calcium fluorescence, agonist mode; 0% DMSO, 100% 3 nM vasopressin; P37288; activation, % at 3 µM;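 active means activation above the mean activation of all tested compounds plus 3 SD, per screening run, cut at about 20% in these data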;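 further: signal is peak over basal fluorescence ratio across a 100 second FLIPR read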
OX1R antag-2: blocks the human orexin 1 receptor | OX1R-expressing cells, FRET antagonist read-out | inhibition, % at 6.6 µM | 330,000 tested, 1.8% active; in the data active means inhibition mostly above about 38%, no sharp cut-off; inactive means mostly below about 40%;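 further: 0% = agonist challenge alone and 100% = reference antagonist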
OXTR agonist: agonists of human oxytocin receptor. activation, % at 3 µM. 320,000 tested, 0.32% active. CHO-OTR cells, Fluo-8 calcium fluorescence; normalized: DMSO 0%, oxytocin 100%. P30559;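 active means activation above the mean of all tested compounds plus 3 SD, cutoff set per screening run, cut at about 20% in these data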;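 further: peak over basal fluorescence ratio from a 100 s FLIPR kinetic read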
Active calls of the source: *. Shown are actives, neighbours in structure and some others; about 2.6% of the full set was active somewhere.

SMILES | OX1R antag-1 | OXTR potentiate | CHO parental Ca | V1aR counter | OX1R antag-2 | OXTR agonist
COc1coc(C(O)C[N+](=O)[O-])cc1=O (centres undefined) | -0.2 | 0.0 | -3.6 | 0.3 | 9.9 | -0.8
CN(C)Cc1c(O)ccc2cc(-c3nc4ccccc4n3C)c(=O)oc12 | -11.9 | -14.8 | 7.4 | 0.6 | 43.3* | 0.2
CSc1ccccc1OCc1cc(C(=O)N2CCc3c(Cl)cccc3C2)no1 | 62.3* | -10.8 | 58.2* | 0.7 | 41.6 | 2.2
CC1CC(C)CN(C(=O)c2ccc3c(c2)N(Cc2ccccc2)CCS3)C1 (centres undefined) | -30.2 | -9.3 | 47.0* | -2.0 | 14.8 | -2.3
CC(C)(C)[C@H]1COC(=O)[C@H](Cc2ccc(F)cc2)CC/C=C/C[C@@H](CC(=O)N[C@H](CO)Cc2ccccc2)C(=O)N1 | -19.3 | 0.3 | -10.9 | 0.2 | 3.3 | 1.0
COc1ccc(NC(=O)CN2C(=O)COc3ccc(S(=O)(=O)N4CCCCCC4)cc32)cc1 | -17.8 | -9.6 | -7.5 | -0.5 | 15.0 | -1.9
Cc1ccc2c(c1)c(C)c(C)n2CC(O)Cn1nc(C)cc1C (centres undefined) | -7.2 | -13.6 | -23.4 | 0.6 | 28.2 | 1.4
N#C/C(=C/c1ccccc1)C(=O)NCc1ccccc1 | -8.5 | -1.9 | -9.5 | -1.3 | 9.3 | -1.8
COc1ccccc1NC(=O)c1ccccc1S(=O)(=O)c1ccccc1[N+](=O)[O-] | -8.7 | -1.3 | -13.8 | 0.4 | 58.3* | -1.2
CN(C)S(=O)(=O)c1ccc(/C(O)=C2/C(=O)C(=O)N(CCCN3CCOCC3)C2c2ccncc2)cc1 (centres undefined) | -3.0 | -7.3 | 8.3 | 1.1 | 72.6* | 0.6
COc1ccc(C(=O)Nc2nc(CC(=O)NCCc3ccccc3OC)cs2)cc1 | -35.7 | -10.4 | -26.1 | -0.3 | 37.2 | -1.9
O=C1c2ccc([N+](=O)[O-])cc2C(=O)N1CNc1ccccn1 | -5.7 | -27.2 | 13.5 | 0.6 | 61.3* | -1.0
Nc1nc(CSc2nc3ccccc3s2)nc(Nc2ccccc2)n1 | 60.3* | -2.2 | -29.7 | 0.3 | 92.2* | -0.6
NC(=O)[C@@H]1CCCNc2c(F)cc([N+](=O)[O-])cc2C(=O)N[C@@H](CCC(=O)O)C(=O)N[C@@H](CO)C(=O)N1 | 5.7 | -10.6 | -2.2 | -0.5 | 60.1* | -0.3
CN1C2CCC1/C(=C\c1ccc(F)cc1)C(=O)/C2=C/c1ccc(F)cc1 | -30.0 | 2.8 | 7.8 | -0.6 | 12.7 | 0.2
Cc1cccc(C)c1OC(=O)CCN1C(=O)C2C3C=CC(C4CC34)C2C1=O (centres undefined) | -35.5 | -18.7 | -21.1 | 2.0 | -2.6 | 0.2
CC(Cc1ccc(O)c(O)c1)C(C)Cc1ccc(O)c(O)c1 (centres undefined) | 32.0 | -8.3 | 34.4* | 2.1 | 3.9 | 2.2
CCN(CC(=O)Nc1ccc(Br)cc1)C(=O)Cc1cccc(F)c1 | -8.9 | 1.9 | -20.4 | 2.4 | 48.7* | 0.6
Cc1ccc(-c2noc(CCC(=O)NCCCN3CCN(c4cccc(Cl)c4)CC3)n2)cc1 | 51.9* | -20.6 | 31.9 | 21.1* | 2.7 | 30.7*
Cn1c(=O)n(C)c2cc([N+](=O)[O-])c(N3CCN(CCO)CC3)cc21 | -11.1 | -11.7 | -9.2 | 0.0 | 30.2 | -0.6
CC(=O)Oc1c(S(=O)(=O)c2ccc(C)cc2)c(C)nn1C(C)(C)C | -11.8 | -8.5 | -6.4 | -0.8 | 35.4 | -1.7
O=C(O)c1ccc(N/N=C/C=C/c2ccc([N+](=O)[O-])o2)cc1 | 49.2* | -7.8 | 52.2* | 41.1* | 62.8 | 29.3*
N=c1c(C(=O)NCC2CCCO2)cc2c(=O)n3ccccc3nc2n1Cc1ccccc1 (centres undefined) | -2.7 | 0.5 | -18.1 | 0.2 | 51.5* | -1.2
CCOC(=O)C1CCCN(C(=O)c2ccc(S(=O)(=O)N3CCCC3)cc2)C1 (centres undefined) | 1.3 | -5.6 | 0.4 | 2.0 | 8.3 | -0.8
CCc1ccc(OCC(=O)NNC(=O)CNC(=O)c2ccc(Br)o2)cc1 | -9.1 | 2.0 | -8.4 | 0.1 | -1.7 | -0.7
N#Cc1c(-c2ccco2)cc(-c2cccnc2)nc1N | -2.9 | -4.5 | -3.6 | 1.4 | 13.8 | -0.2
CCOC(=O)CN1C(=O)S/C(=C/C=C/c2ccc(N(C)C)cc2)C1=O | 54.6* | -16.7 | 32.1* | 28.3* | 18.0 | 25.7*
Clc1ccc2[nH]c3c(NCC4CCCO4)ncnc3c2c1 (centres undefined) | 39.5 | -33.7 | 38.2* | 14.7 | 124.0* | 19.2
